The source made the active and inactive calls.
Key:
[1] = species on record: Danio rerio; assay: Inhibition of B-myb-mediated mitotic deffects in zebrafish bmyb mutant crb embryos assessed as number of centrosomes in pH3 -positive cells at […] at 24 hrs post fertilization by pH3 and gamma tubulin staining; assay type: cell-based
Summary of the method: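 Centrosomes detected with a monoclonal anti-γ-tubulin antibody (1:1,000) in embryos treated overnight with […] drug.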

[2] = target: T1, B-myb (Danio rerio) (UniProt Q4KMF7); assay: Inhibition of B-myb-mediated mitotic deffects in wild-type Zebrafish assessed as suppression of cells without spindles at […] at 24 hrs post fertilization by pH3 and alpha tubulin staining
T1 sequence (whole entry): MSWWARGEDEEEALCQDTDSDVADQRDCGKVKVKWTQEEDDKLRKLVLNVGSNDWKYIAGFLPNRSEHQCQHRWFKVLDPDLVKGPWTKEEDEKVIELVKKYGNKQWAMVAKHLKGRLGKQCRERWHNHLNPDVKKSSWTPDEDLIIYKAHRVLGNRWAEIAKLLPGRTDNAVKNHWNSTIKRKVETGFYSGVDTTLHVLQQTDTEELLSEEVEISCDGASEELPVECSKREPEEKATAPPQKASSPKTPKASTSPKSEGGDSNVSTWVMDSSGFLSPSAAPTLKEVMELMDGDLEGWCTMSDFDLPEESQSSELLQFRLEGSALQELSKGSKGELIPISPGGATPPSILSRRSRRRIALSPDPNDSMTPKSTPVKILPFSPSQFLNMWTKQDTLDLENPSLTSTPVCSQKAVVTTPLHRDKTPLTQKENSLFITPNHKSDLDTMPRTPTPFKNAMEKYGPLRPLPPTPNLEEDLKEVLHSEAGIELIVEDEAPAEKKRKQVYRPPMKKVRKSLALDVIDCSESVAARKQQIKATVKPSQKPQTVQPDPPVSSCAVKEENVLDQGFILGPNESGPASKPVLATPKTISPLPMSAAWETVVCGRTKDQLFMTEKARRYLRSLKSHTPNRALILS
Summary of the method: (§1)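 Embryos treated overnight with […] drug, then double-stained for α-tubulin and pH3. Spindles counted in the body distal to the yolk ball. DAPI-stained cells with condensed chromatin counted manually in one field at the tail tip.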

[3] = species on record: Danio rerio; assay: Inhibition of B-myb-mediated mitotic deffects in zebrafish bmyb mutant crb embryos assessed as suppression of cells without spindles at 8 mM at 24 hrs post fertilization by pH3 and alpha tubulin staining; summary of the method: as §1
[4] = target: T1, B-myb (Danio rerio); assay: Inhibition of B-myb-mediated mitotic deffects in wild-type zebrafish assessed as suppression of apoptosis at […] at 24 hrs post fertilization by TUNEL assay
Summary of the method: (§2)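 Embryos treated overnight (from 4 hpf) with […] drug, washed at 24 hpf. Apoptosis read by TUNEL staining at 24 hpf, and by brain opacity morphology at 30 hpf.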

[5] = species on record: Danio rerio; assay: Inhibition of B-myb-mediated mitotic deffects in zebrafish bmyb mutant crb embryos assessed as suppression of apoptosis at 8 mM at 24 hrs post fertilization by TUNEL assay; summary of the method: as §2
[6] = target: T1, B-myb (Danio rerio); assay: Inhibition of B-myb mediated mitotic deffects in wild-type zebrafish assessed as suppression of polyploidy at […] at 24 hrs post fertilization […]
Summary of the method: (§3)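 Control and treated embryos, […] overnight, disaggregated and DNA content (2n/4n/8n) measured by flow cytometry. Individual-embryo FACS used a cell-suspension aliquot for genotyping.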

[7] = species on record: Danio rerio; assay: Inhibition of B-myb-mediated mitotic deffects in zebrafish bmyb mutant crb embryos assessed as suppression of polyploidy at 8 mM at 24 hrs post fertilization by TUNEL assay; summary of the method: as §3
[8] = species on record: Danio rerio; assay: Inhibition of B-myb-mediated mitotic deffects in zebrafish bmyb mutant crb embryos
Summary of the method: (§4)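 crb heterozygote incrosses; embryos in E3 with 1% DMSO at 28.5 °C, compound added at 4 hpf and kept until 24 hpf ([…] except in dose-response). Fixed in 4% paraformaldehyde and whole-mount stained for serine-10-phosphorylated histone H3. All pH3-positive cells in the tail distal to the yolk extension counted, at least five embryos per condition. Embryos genotyped by RFLP. ED50 from dose-response.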

[9] = species on record: Danio rerio; assay: Inhibition of B-myb-mediated mitotic deffects in zebrafish bmyb mutant crb embryos at […]; details: TDE = time-dependent effect; summary of the method: as §4
[10] = target: T1, B-myb (Danio rerio); assay: Inhibition of B-myb-mediated mitotic deffects in wild-type zebrafish assessed as number of centrosomes in pH3 -positive cells at […] at 24 hrs post fertilization by pH3 and […] staining; assay type: cell-based
[11] = species on record: Danio rerio; assay: Inhibition of B-myb-mediated mitotic deffects in zebrafish bmyb mutant crb embryos assessed as reduction in abnormalities in mitotic spindle by pH3 and alpha tubulin staining; details: concentration not given here; summary of the method: as §1
[12] = species on record: Danio rerio; assay: Inhibition of B-myb-mediated mitotic deffects in zebrafish bmyb mutant crb embryos assessed as prometaphase arrest at 10 uM by pH3 and alpha tubulin staining
[13] = target: T1, B-myb (Danio rerio); assay: Inhibition of B-myb-mediated mitotic deffects in wild-type zebrafish embryo assessed as accumulation of cells in early S phase at […] at 24 hrs post fertilization for 6 hrs by flow cytometry
Summary of the method: (§5)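 Wild-type embryos exposed 24–30 hpf (6 h at 28.5 °C) to […] drug. Embryos disaggregated, immunostained for pH3 and DNA content measured by flow cytometry (G1/S/G2M fractions). For S-phase confirmation, embryos labelled with BrdU and incorporation read by whole-mount immunostaining and FACS.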

[14] = target: T1, B-myb (Danio rerio); assay: Inhibition of B-myb-mediated mitotic deffects in wild-type zebrafish embryo assessed as accumulation of cells in early S phase at […] at 24 hrs post fertilization for 6 hrs by flow cytometry in presence of 10 mM BrdU; summary of the method: as §5
[15] = species on record: Danio rerio; assay: Inhibition of B-myb-mediated mitotic deffects in zebrafish bmyb mutant crb embryos assessed as increase in cyclin B1 mRNA expression
Summary of the method: (§6)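 Wild-type and crb embryos treated with […] drug, then whole-mount in situ hybridization for cyclin B1.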

[16] = target: T1, B-myb (Danio rerio); assay: Inhibition of B-myb-mediated mitotic deffects in wild-type zebrafish assessed as increase in cyclin B1 mRNA expression; summary of the method: as §6
[17] = Induction of S to M phase cell cycle progression in zebrafish bmyb mutant embryo cells assessed as Brdu incorporation; assay type: functional, Danio rerio
[18] = species on record: Danio rerio; assay: Inhibition of B-myb-mediated mitotic deffects in zebrafish bmyb mutant embryo assessed as increase in mitotic cells with condensed chromatin at 10 uM by pH3 and alpha tubulin staining; assay type: cell-based
[19] = species on record: Danio rerio; assay: Inhibition of B-myb-mediated mitotic deffects in zebrafish bmyb mutant crb embryos at 50 mM
Summary of the method: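 crb heterozygote intercross embryos exposed from 4 hpf to 24 hpf at 28.5 °C in E3 with 1% DMSO (aphidicolin […]; hydroxyurea 50 mM). Fixed in 4% paraformaldehyde, whole-mount stained for phospho-histone H3 (Ser10), genotyped by RFLP. pH3-positive cells counted in the tail distal to the yolk extension, or mutant phenotype scored by eye.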

[20] = species on record: Danio rerio; assay: Inhibition of B-myb-mediated mitotic deffects in zebrafish bmyb mutant embryo assessed as intra-Sphase and G2/M checkpoint inhibition at 10 ug/ml
Summary of the method: (§7)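 crb embryos given 2 mM caffeine or none at 4 hpf. Thirty minutes later […] aphidicolin added, then incubated overnight to 24 hpf at 28.5 °C in E3 with 1% DMSO. Mitotic accumulation read by whole-mount phospho-histone H3 staining, with pH3-positive cells counted in the tail distal to the yolk extension.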

[21] = species on record: Danio rerio; assay: Inhibition of B-myb-mediated mitotic deffects in zebrafish bmyb mutant embryo assessed as intra-Sphase and G2/M checkpoint inhibition in presence of 2 mM caffeine at 10 ug/ml; summary of the method: as §7
[22] = species on record: Danio rerio; assay: Inhibition of B-myb-mediated mitotic deffects in zebrafish bmyb mutant crb embryos at 50 mM

O=C(Nc1ncccc1O)C12CC3CC(CC(C3)C1)C2 [PERSYNTHAMIDE]
60%: Activity [17]
55%: inhibition [11]
active: inhibition [1] | inhibition [2] | inhibition [3] | inhibition [4] | inhibition [5] | inhibition [6] | inhibition [7] | inhibition [9] tde | inhibition [10] | inhibition [12] | inhibition [13] | inhibition [14] | inhibition [15] | inhibition [16]
4: fold change (FC) [18]
5 µM: ED50 [8]

C[C@@]1(CO)[C@H](O)CC[C@@]2(C)[C@H]1CC[C@H]1C[C@@H]3C[C@@]12CC[C@]3(O)CO
active: inhibition [19] | inhibition [20] | inhibition [21] | inhibition [22]

NC(=O)NO
active: inhibition [19] | inhibition [22]

Source: ChEMBL document CHEMBL1221164, “Small molecules that delay S phase suppress a zebrafish bmyb mutant” (2005)
